What all share (type): functional, tissue-based
Assay [1] deals with Neuronal acetylcholine receptor subunit alpha-6 (Rattus norvegicus, UniProt P43143). In words: Antagonist activity at alpha6 nAChR in rat striatum assessed as inhibition of nicotine-induced [3H]dopamine release. In a few lines: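 Superfused rat striatal slices preloaded with [3H]DA; release evoked by 10 μM nicotine. Screening used 100 nM analogue, with inhibition expressed as % of the nicotine response without analogue (≥3 independent experiments, each in duplicate). Compounds giving >40% inhibition had full concentration-response curves run to derive IC50 and Imax (4–6 independent experiments).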

The target in assay [2] is Neuronal acetylcholine receptor subunit alpha-6 (Rattus norvegicus) (UniProt P43143). In words: Antagonist activity at alpha6 nAChR in rat striatum assessed as inhibition of nicotine-induced [3H]dopamine release relative to nicotine. Summed up: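 [3H]DA release from superfused rat striatal slices was evoked by 10 μM nicotine and tested across a full analogue concentration range. IC50 and Imax were derived from the concentration-response curves, with inhibition relative to the nicotine response in the absence of analogue. 4–6 independent experiments.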

Assay [3] has the same target. In words: Antagonist activity at alpha6 nAChR in rat striatum assessed as inhibition of nicotine-induced [3H]dopamine release at 100 nM relative to control. Summed up:
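Superfused rat striatal slices preloaded with [3H]DA. Nicotine-evoked [3H]DA release was elicited by 10 μM nicotine with 100 nM analogue present. Inhibition is expressed as a percentage of the nicotine response under control conditions without analogue. At least 3 independent experiments, each in duplicate.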

Sequence of Neuronal acetylcholine receptor subunit alpha-6 (Rattus norvegicus) (P43143 whole entry, the tested form may be a part): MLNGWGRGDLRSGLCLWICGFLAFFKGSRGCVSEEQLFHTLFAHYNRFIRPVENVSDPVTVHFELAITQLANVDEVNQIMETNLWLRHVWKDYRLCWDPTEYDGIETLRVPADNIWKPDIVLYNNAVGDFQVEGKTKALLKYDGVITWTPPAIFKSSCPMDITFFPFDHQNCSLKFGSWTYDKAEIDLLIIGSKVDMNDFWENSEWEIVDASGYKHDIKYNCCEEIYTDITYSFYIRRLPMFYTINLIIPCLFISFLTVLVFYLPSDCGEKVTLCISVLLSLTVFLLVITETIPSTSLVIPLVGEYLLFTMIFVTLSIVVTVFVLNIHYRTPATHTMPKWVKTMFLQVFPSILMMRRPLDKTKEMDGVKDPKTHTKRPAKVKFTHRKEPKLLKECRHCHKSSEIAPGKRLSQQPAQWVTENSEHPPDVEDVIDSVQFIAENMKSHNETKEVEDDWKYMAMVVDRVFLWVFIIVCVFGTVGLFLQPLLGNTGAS
Sequence of Neuronal acetylcholine receptor subunit alpha-6 (P43143 whole entry, the tested form may be a part): as above

One may read the IC50 as the concentration that inhibits the measured activity by half. On to `c1ccc2c(c1)CCN(CCCCCCCCCCCCN1CCc3ccccc3C1)C2`, for which the IC50 in assay [1] was determined as 8.59 nM. The Imax in assay [2] turned out to be 76%.
Take `Cc1ccc[n+](CCCCCCCCCCCC[n+]2cccc(C)c2)c1`: the IC50 in assay [1] is 2 nM. Further, in assay [2], the Imax was 63%.
Broadly, the inhibition is the share of the control response that was lost under treatment. As for `c1ccc2c(c1)CCN(CCCCCc1cc(CCCCCN3CCc4ccccc4C3)c(CCCCCN3CCc4ccccc4C3)cc1CCCCCN1CCc3ccccc3C1)C2`, the IC50 in assay [1] was 205 nM. In assay [2], the Imax is 64%. The inhibition in assay [3] is 84%.
As for `c1ccc2c[n+](CCCCCCCCCCCC[n+]3ccc4ccccc4c3)ccc2c1`, in assay [1], the IC50 was determined as 40 nM. In assay [2], the Imax was 53%.
`C(#Cc1ccccc1C#CCCCN1CCc2ccccc2C1)CCCN1CCc2ccccc2C1`: the inhibition in assay [3] stood at 18%.
In the case of `OCCCC1=CCCN(CCCCCc2cc(CCCCCN3CCC=C(CCCO)C3)c(CCCCCN3CCC=C(CCCO)C3)cc2CCCCCN2CCC=C(CCCO)C2)C1`, the IC50 in assay [1] came to 30 nM. In assay [2], the Imax is 64%. Also, in assay [3], the inhibition came to 40%.
For `CC1=CCCN(CCCCCCCCCCCCN2CCC=C(C)C2)C1` the same measures were 0.95 nM, 60% and 50%.
Take `CC1=CCCN(CCCC#Cc2cc(C#CCCCN3CCC=C(C)C3)cc(C#CCCCN3CCC=C(C)C3)c2)C1`: the IC50 in assay [1] stood at 3.22 nM. Moreover, the Imax in assay [2] was determined as 67%. In addition, the inhibition in assay [3] is 83%.
Turning to `c1ccc2c[n+](CCCCCc3cc(CCCCC[n+]4ccc5ccccc5c4)c(CCCCC[n+]4ccc5ccccc5c4)cc3CCCCC[n+]3ccc4ccccc4c3)ccc2c1`, the IC50 in assay [1] worked out at 56 nM. In assay [2], the Imax is 52%.
For `c1ccc2c[n+](CCCCCCCCCC[n+]3ccc4ccccc4c3)ccc2c1` the same measures were 70 nM and 95%.
For `c1ccc2c(c1)CCN(CCCCCCCCCCN1CCc3ccccc3C1)C2` the same measures were 9.91 nM and 74%.
For `C(#Cc1ccccc1C#CCCC[n+]1ccc2ccccc2c1)CCC[n+]1ccc2ccccc2c1` the same measures were 63 nM and 59%.
Regarding `c1ccc2c[n+](CCCCCc3cc(CCCCC[n+]4ccc5ccccc5c4)cc(CCCCC[n+]4ccc5ccccc5c4)c3)ccc2c1`, the inhibition in assay [3] amounted to 28%.
On to `Cc1ccc[n+](CCCCCCCCCC[n+]2cccc(C)c2)c1`, for which, in assay [1], the IC50 worked out at 180 nM. Further, the Imax in assay [2] came to 63%.
With `c1ccc2c(c1)CCN(CCCCCc1cc(CCCCCN3CCc4ccccc4C3)cc(CCCCCN3CCc4ccccc4C3)c1)C2`, the IC50 in assay [1] turned out to be 0.35 nM. Moreover, the Imax in assay [2] was 58%. The inhibition in assay [3] was 58%.
On to `CC1=CCCN(CCCCCCCCCCN2CCC=C(C)C2)C1`, for which the IC50 in assay [1] came out at 37.4 nM. In assay [2], the Imax amounted to 65%. Further, the inhibition in assay [3] stood at 36%.
For `Cc1ccc[n+](CCCC#Cc2cc(C#CCCC[n+]3cccc(C)c3)cc(C#CCCC[n+]3cccc(C)c3)c2)c1` the same measures were 0.2 nM, 67% and 40%.
Regarding `OCCCc1ccc[n+](CCCCCc2cc(CCCCC[n+]3cccc(CCCO)c3)c(CCCCC[n+]3cccc(CCCO)c3)cc2CCCCC[n+]2cccc(CCCO)c2)c1`, in assay [1], the half-inhibitory concentration (IC50) was determined as 3 nM. For the same compound, the Imax in assay [2] was 63%. In addition, in assay [3], the inhibition came out at 41%.

For the origin of these results see ChEMBL document CHEMBL1641376, “Novel bis-, tris-, and tetrakis-tertiary amino analogs as antagonists at neuronal nicotinic receptors that mediate nicotine-evoked dopamine release” (Bioorg Med Chem Lett, 2011).
